Laboratory results reported in PubChem BioAssay AID624467 (The Scripps Research Institute Molecular Screening Center, 2012).
The campaign covered roughly 360,000 compounds. About 3,600 (1%) were called active.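 How the source made its calls: active means activation above the mean activation of all test compounds in the run plus 3 SD (cut at about 38% in these data); inactive means the rest.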 The list comes from a sample in which actives are over-represented; it also holds similar structures and randomly drawn compounds.

Target: Trace amine-associated receptor 1 (Homo sapiens) (UniProt Q96RJ0)
Assay: activators of TAAR1 calcium mobilization – Fluo-8 calcium fluorescence, CHO RD-HGA16 cells, primary screen (AID 624467)
Conditions: CHO RD-HGA16 TAAR1, Fluo-8 calcium fluorescence; at 3 µM; hits give high values; vehicle wells 0%, saturating PEA agonist 100%
How it was run: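 Benchmarks: low control DMSO, high control PEA (EC100); System: CHO RD-HGA16 cells carrying human TAAR1 plus Gα16; Detection: Fluo-8 fluorescence, 5 s baseline then 140 s kinetic read; Schedule: 17-24 h plating, Fluo-8 75 min 37 °C, 30 min RT; Read-out basis: % activation from peak over basal fluorescence ratio, DMSO-to-PEA scaled.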

Chain of Trace amine-associated receptor 1 (Homo sapiens) (Q96RJ0 whole entry, looked up): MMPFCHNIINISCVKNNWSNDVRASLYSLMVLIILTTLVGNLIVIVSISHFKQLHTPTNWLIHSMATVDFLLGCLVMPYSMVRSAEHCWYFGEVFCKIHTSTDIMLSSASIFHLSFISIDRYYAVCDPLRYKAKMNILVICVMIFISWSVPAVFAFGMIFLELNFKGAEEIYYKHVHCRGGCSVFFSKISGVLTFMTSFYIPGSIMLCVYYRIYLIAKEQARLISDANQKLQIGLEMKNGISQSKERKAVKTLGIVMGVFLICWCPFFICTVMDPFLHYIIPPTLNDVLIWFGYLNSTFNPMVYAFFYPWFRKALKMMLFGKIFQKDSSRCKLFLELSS

SMILES	activation
CCC(c1nnnn1Cc1ccco1)N(Cc1cc2cc(OC)ccc2[nH]c1=O)C1CCCCC1 (stereo not drawn)	1.97% (inactive)
O=C1Nc2ccccc2C1=NN=Cc1ccco1	0.51% (inactive)
CCOc1ccc(Cn2nnc(C(=O)Nc3ccc(OC)cc3OC)c2N)cc1	42.5% (active)
CC(C)OC(=O)c1cc(NC(=O)C2C3CCC(O3)C2C(=O)O)cc(C(=O)OC(C)C)c1 (stereo not drawn)	-0.82% (inactive)
CC(C)CNc1cccc2c1S(=O)(=O)N[C@H](C)CO2	-0.59% (inactive)
CC(=O)C1=C(C)N(Cc2ccc(Cl)cc2)C(=S)NC1c1ccc(F)cc1 (stereo not drawn)	-0.39% (inactive)
COc1ccc(C(CNC(=O)c2ccc(NS(=O)(=O)c3ccc(F)c(C)c3)cc2)N(C)C)cc1 (stereo not drawn)	3.7% (inactive)
Cc1c(C(=O)NCc2ccccc2)cnn1-c1ccccc1	2.79% (inactive)
O=C(NNC(=S)Nc1ccc(Br)cc1Cl)c1ccco1	3.5% (inactive)
S=C(NN=C1CCN(Cc2ccccc2)CC1)NC1CCCCC1	1.76% (inactive)
COc1ccc(CC(N)c2csc(NC(=O)Nc3ccc(C(C)C)cc3)n2)cc1 (stereo not drawn)	47.2% (active)
COc1ccc(OC)c(NC(=O)c2ccc3c(c2)CCN3S(C)(=O)=O)c1	2.63% (inactive)
CC(Oc1ccc2ccccc2c1)C(=O)NNC(=S)NC(=O)c1ccco1 (stereo not drawn)	98.9% (active)
COCc1cc(N2CCN(C(=O)OC(C)(C)C)C[C@@H]2C)ccc1N1CCN(Cc2ccccc2)[C@H](C)C1	-1.74% (inactive)
COc1cc(OC)c(NC(=O)C2CCCN2C(=O)OCc2ccccc2)cc1Cl (stereo not drawn)	1.2% (inactive)
Cc1nc2ccccc2n1CC(=O)N/N=C/c1cccs1	41% (active)
OC(COc1ccccc1)CN1CCN(c2cccc(Cl)c2)CC1 (stereo not drawn)	4.5% (inactive)
COc1ccc2[nH]c(=O)c(CN(Cc3nnnn3CCc3ccccc3)CC3CCCO3)cc2c1 (stereo not drawn)	11.8% (inactive)
CN(C)S(=O)(=O)c1cc(C(=O)Nc2ccn(C)n2)c(Cl)cc1Cl	2.93% (inactive)
Cc1ccc2nc(C)c3c(c2c1)N(c1ccccc1)CC3	1.22% (inactive)
O=C(CC(O)(C(F)(F)F)C(F)(F)F)Nc1ccc(Cl)c(Cl)c1	12.3% (inactive)
COc1ccc(C(=O)NNC(=S)NC(=O)c2ccccc2)cc1	130% (active)

SMILES	activation
CCOc1ccc(C(=O)Nc2nccs2)cc1[N+](=O)[O-]	5.29% (inactive)
COCCN1C(=O)N(c2ccc(Cl)cc2)C(=O)C1CC(=O)Nc1cc(OC)cc(OC)c1 (stereo not drawn)	18.5% (inactive)
COC(=O)[C@H](CC(C)C)NS(=O)(=O)c1c(F)cccc1F	1.29% (inactive)
CC(=O)Nc1ccc(SC[C@H](Cc2ccccc2)N2CC[C@@H](C)CCC2=O)cc1	9.24% (inactive)
COc1ccc(N2C(=O)CC(Nc3ccc(F)cc3)C2=O)c([N+](=O)[O-])c1 (stereo not drawn)	2.14% (inactive)
NC(=O)c1oc2ccccc2c1NC(=O)Cc1ccccc1	10.1% (inactive)
Cc1nn(C)cc1N1C(=O)c2cccc3c(N)ccc(c23)C1=O	83.9% (active)
CSCCC(NS(=O)(=O)c1ccc2c(c1)oc(=O)n2C)C(=O)NC1CCCc2ccccc21 (stereo not drawn)	4.94% (inactive)
CC1CCCN(c2cccc3c2S(=O)(=O)N(Cc2ccc(F)cc2)[C@@H](C)[C@H](c2ccccc2)O3)C1 (stereo partly drawn)	0.84% (inactive)
O=[N+]([O-])c1cccc(S(=O)(=O)NCc2ccccn2)c1	2.02% (inactive)
O=S(=O)(NCCc1ccccc1)c1ccccc1	15.9% (inactive)
CC1CCN(C(=O)CCc2nnc3ccc(NCc4ccco4)nn23)CC1	6.46% (inactive)
Cc1ccc2cc(C)c(N3CCN(c4ccc(F)cc4)CC3)nc2c1	1.28% (inactive)
O=C(NCCN1CCOCC1)/C(=C/c1ccc(F)cc1)NC(=O)c1ccccc1	-2.27% (inactive)
Cc1ccccc1NC(=O)Cc1nc(COC(=O)c2ccc(C(F)(F)F)cc2)cs1	6.08% (inactive)
CCCCN1C(=O)C(CC(=O)NC(c2ccccc2)c2ccccc2)CC(C(=O)N2CCOCC2)=C1C (stereo not drawn)	0.19% (inactive)
O=C(/C=C/c1ccc(F)cc1)NC(=S)NNC(=O)c1cccnc1	39.6% (active)
Cc1cc2oc(=O)cc(-c3ccccc3)c2c(C)c1-c1ccc(OC(F)(F)F)cc1	2.46% (inactive)
COc1ccccc1N1CCN(C(=O)c2cc(=O)c3cc(C)cc(C)c3o2)CC1	0.2% (inactive)
O=C(Nc1cccc(NC(=O)c2ccc(Br)cc2)c1)c1ccccc1	63.2% (active)
COC(=O)[C@H](Cc1ccccc1)NC(=O)N1CC(C)OC(C)C1 (stereo partly drawn)	-0.71% (inactive)
CC(C)(C)CC(=O)Nc1nc(C(N)Cc2ccc(C(F)(F)F)cc2)cs1 (stereo not drawn)	63.4% (active)

SMILES	activation
COC(=O)[C@]12C[C@H](CC(=O)N3CCN(C(=O)C4CC4)CC3)C(=O)N(Cc3ccc4c(c3)OCO4)C1=C[C@H](C(C)(C)C)O[C@@H]2C	1.35% (inactive)
Cc1ccc(N)cc1CN1CCN(c2ncc(Cc3ccccc3)cn2)CC1	-0.94% (inactive)
CCOC(=O)/C=C/c1ccccc1O	0.06% (inactive)
Cc1ccc(O)c(/C=N/NC(=O)COc2ccc3c(C)cc(=O)oc3c2)c1	6.72% (inactive)
Cc1ccc(OC(=O)c2cncc(Br)c2)c(C)c1	6.31% (inactive)
CCC(C)C(CO)NC(=O)/C=C/[C@H]1O[C@@H](n2cnc3c(NC(=O)c4ccccc4)ncnc32)[C@H](O)[C@@H]1O (stereo partly drawn)	2.69% (inactive)
O=C(N/N=C/c1cc(Cl)cc([N+](=O)[O-])c1O)C(O)(c1ccccc1)c1ccccc1	42.4% (active)
O=C(NCCCc1ccccc1)C(=O)NCC1OCCN1S(=O)(=O)c1ccccc1 (stereo not drawn)	8.57% (inactive)
Cc1nc2c(C(=O)NCc3cccs3)cnn2c(C)c1Cc1ccc(F)cc1	-1.18% (inactive)
C[C@H]1[C@H](c2ccccc2)Oc2cc(Br)ccc2S(=O)(=O)N1Cc1cccc(F)c1	2.18% (inactive)
Cc1cc2nc3c(=O)n(Cc4ccccc4)c(=O)[nH]c3nc2cc1N	53.8% (active)
CCCC1CCC(=NNC(=S)NCCc2ccccc2)CC1 (stereo not drawn)	54.9% (active)
CC(=O)c1c(C)[nH]c(C(=O)OCC(=O)Nc2c(C)cccc2C)c1C	18.7% (inactive)
Cc1noc(C)c1COC(=O)Cn1c(C)nc2ccccc21	1.89% (inactive)
CN1C(=O)C(Br)(Br)CC1c1cccnc1 (stereo not drawn)	0.34% (inactive)
CCCc1nnc(NC(=O)CCC(=O)N2CCN(S(=O)(=O)c3ccc(OC)cc3)CC2)s1	4.53% (inactive)
CN(c1cccc(NC(=O)Nc2ccc(Cl)cc2)c1)S(C)(=O)=O	46.9% (active)
CCCc1c(-c2ccccc2F)ncn1Cc1ccccc1OC	5.04% (inactive)
Cc1ccc(NC(=O)CCN2CCc3ccccc3C2)cc1	88.5% (active)
O=C1[C@@H](c2ccccc2)[C@@H](c2ccccc2)N1c1ccccc1	3.32% (inactive)
COc1ccccc1Cc1c(-c2ccc(Cl)cc2)nc2c3ccccc3ccn12	0.7% (inactive)
CCCCOc1ccc(CSC(=N)N)cc1[N+](=O)[O-]	68.2% (active)

SMILES	activation
FC(F)(F)c1ccc(-n2cn[nH]c2=S)cc1	0.73% (inactive)
NC(=O)COc1ccc(/C=N/NC(=O)C2CCCN2S(=O)(=O)c2ccc(Cl)cc2)cc1 (stereo not drawn)	5.15% (inactive)
N=C1C(c2nc3ccccc3[nH]2)=C(O)CN1NC(=O)c1c[nH]c2ccccc12	41.7% (active)
CCOC(CNC(=O)C(=O)NCC(c1ccco1)N1CCN(c2ccc(OC)cc2)CC1)OCC (stereo not drawn)	3.05% (inactive)
C=CCN1CN(S(=O)(=O)c2ccc(OC)cc2)c2nc3ccccc3nc21	2.16% (inactive)
O=C1NC[C@@H](c2ccccc2)OC(=O)[C@H](Cc2ccc(F)cc2)CC/C=C/C[C@H]1CC(=O)N(CCO)Cc1ccccc1	42.6% (active)
C[N+](C)(C)CCNC(=O)c1c[nH]c2ccccc12	3.46% (inactive)
COc1ccc(CCNC(=O)COC(=O)c2cc(=O)c3ccccc3o2)cc1	17.5% (inactive)
Cc1cccc(NC(=O)CN2C(=O)CNC2=O)c1	6.24% (inactive)
COc1ccccc1C(c1nnnn1C(C)(C)C)N1CCN(Cc2ccccc2)CC1 (stereo not drawn)	7.42% (inactive)
CC(C)C(=O)Nc1nnc(SCC(=O)N2C(C)CCCC2C)s1 (stereo not drawn)	2.6% (inactive)
COCCCNC(=O)C[C@H]1C[C@@]2(C(=O)OC)C(=C[C@H](C(C)(C)C)O[C@@H]2C)N(Cc2ccc3c(c2)OCO3)C1=O	0.46% (inactive)
CCCCN1C(=O)C(C)=C(C)C1OCCc1ccc(OC)c(OC)c1 (stereo not drawn)	2.56% (inactive)
Cc1noc(C)c1NC(=O)Nc1ccc2c(c1)C(=O)N([C@H](C)CO)C[C@H](C)[C@H](CN(C)Cc1ccncc1)OCCCC[C@@H](C)O2	2.28% (inactive)
O=S(=O)(Nc1cc(S(=O)(=O)N2CCOCC2)ccc1N1CCCC1)c1cccs1	-2.22% (inactive)
Cc1ccc(N2C(=O)C(NC(=O)c3c(F)cccc3F)(C(F)(F)F)C3=C2CC(C)(C)CC3=O)cc1 (stereo not drawn)	0.87% (inactive)
O=C(Nc1ccc2ccccc2c1)/C(=C\c1ccc2c(c1)OCO2)NC(=O)c1ccco1	-0.26% (inactive)
COc1ccc(-c2nc3n(c(=O)c2C#N)CCS3)c(OC)c1	1.68% (inactive)
CCCN1C(=O)C(Cc2nc3ccccc3c(=O)n2-c2ccccc2)c2cc(C)ccc21 (stereo not drawn)	13.8% (inactive)
C=CCOC(=O)C1=C[C@H](c2ccc(Br)cc2)C[C@H](OCCCCO)O1	8.86% (inactive)
CCOc1ccccc1C(=O)N1CCC[C@@H]1C(=O)N1CCC[C@H]1C(=O)NCc1ccccc1	-0.21% (inactive)
CC(C)(C)CC(=O)Nc1nnc(SCC(=O)NCc2cccs2)s1	1.84% (inactive)
